According to the array DNA melting data of Ke et al. (doi:10.1101/2024.01.08.574731):

Legend:
[1] = melting temperature; fluorescence melt of hairpins on a sequencing array, two-state fit, raised by 9.35 °C to match UV melts; settings: sodium 0.088 M
Procedure, shortened: (§1)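 Two-state fits, bootstrapped, provided melting temperature and folding enthalpy from Cy3 fluorescence normalised to pre-quench Cy3 and to control constructs. Library hairpins with annealed Cy3 and quencher oligos were imaged on a sequenced MiSeq flow cell in 50 mM Na-HEPES pH 8.0, 25 mM NaCl, at 2.5 °C intervals up to 60 °C. Four replicates were combined with inverse-variance weighting. A 9.35 °C upward shift was applied to fitted temperatures to match UV melts.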

[2] = folding enthalpy; higher = less favourable; fluorescence melt of hairpins on a sequencing array, two-state fit; settings: sodium 0.088 M
Procedure, shortened: as §1

Row | Sequence | Tm [1] [°C] | folding enthalpy [2] [kcal/mol]
1 | GCGCGGCGAAAGCTACGC (((..((....))..))) | 64.1 | -19.8
2 | GGTGTGGGAAACTGCACC ((((..(....)..)))) | 47.7 | -26.3
3 | GTGTGCGGAAACGCATGC (..((((....))))..) | 49.6 | -15.9
4 | CTTTGGAAACAAAG (((((....))))) | 37.1 | -22.4
5 | GGTCTGGGAAACCAGACC (((((((....))))))) | 67.7 | -47.2
6 | GTATACGGAAACGTATAC (((((((....))))))) | 55.9 | -44.8
7 | GGTGGCGGAAACGCTGCC ((..(((....)))..)) | 54.5 | -31.8
8 | GCATTCGAAAGAATTTGC ((((((....)))..))) | 30.2 | -16.9
9 | GCCAGGGGAAACCTTGGC ((((.((....)).)))) | 53.4 | -43.9
10 | GTTAGTCGAAAGACGAAC (((.(((....))).))) | 49 | -25.6
11 | GGATTACCGAAAGGTTCC (((..(((....)))))) | 30.8 | -13.5
12 | GTTGGTGGAAACGTCAAC ((((..(....)..)))) | 33.5 | -16.1
13 | GATCACACCAGTGATC ((((((....)))))) | 59 | -38.6
14 | GCCGGGCGAAAGCCGTGC ((..(((....)))..)) | 50.2 | -13.7
15 | GTATCTGGAAACAGATGC (.(((((....))))).) | 46.9 | -21.2
16 | GTTGAAGGAAACTTTAAC (((.(((....))).))) | 32.1 | -17.7
17 | GGGCTCGAAAGAGTACCC ((((((....)))..))) | 45 | -17.5
18 | GACACTCCGAAAGGAGTC (((..(((....)))))) | 32 | -7.77
19 | GTTGCCGAAAGGCCAAAC ((((((....)))..))) | 26.9 | -10.3

Row | Sequence | Tm [1] [°C] | folding enthalpy [2] [kcal/mol]
20 | GTAAGTGGAAACATTTAC ((((.((....)).)))) | 32.3 | -25.6
21 | GGAAGACGAAAGTCCTCC (((.(((....))).))) | 43 | -21.4
22 | GCATTTGGAAACAAGTGC (((.(((....))).))) | 46.3 | -26.2
23 | GTTAGCGAAAGCTAAAC ((((((....))).))) | 46.5 | -13.7
24 | GACGTAGGAAACCACGTC (((((.(....).))))) | 47.2 | -29.5
25 | GTTAGTGGAAACGCTAAC (((((.(....).))))) | 45.3 | -31.8
26 | GAGCGCCGAAAGGCTCTC (((.(((....))).))) | 50.7 | -21.4
27 | GATACTGGAAACAGTACC (.(((((....))))).) | 33.1 | -15.7
28 | GTTAACCGAAAGGTGAAC (((.(((....))).))) | 48.9 | -27.7
29 | GCTCGCGAAAGCGTCAGC ((((((....)))..))) | 41.4 | -12.3
30 | GGTCCGGCGAAAGCCACC (((..(((....)))))) | 27.1 | -8.92
31 | GATAAAGCGAAAGCTATC (((..(((....)))))) | 33.1 | -14.2
32 | GAGAACGAAAGTTCCCTC ((((((....)))..))) | 38.9 | -14
33 | GATCGCCAGGGCGATC ((((((....)))))) | 68.3 | -31
34 | GGGGCAGCGAAAGCTCCC (((..(((....)))))) | 56 | -16.7
35 | GCCCGCGGAAACACGGGC (((((.(....).))))) | 62.9 | -47.9
36 | GCTGCAGGAAACCACAGC ((((..(....)..)))) | 37 | -24.9
37 | GGCCACGGAAACGTGGTC (.(((((....))))).) | 64.9 | -25.7
38 | GAGTCGGGAAACTGGCTC (((.(.(....).).))) | 43.4 | -25.8
